Active and inactive are the calls of the source. No cut-off for these calls is given here.
Experiments:
[1] = biological target: Transcription factor p65 (Mus musculus) (UniProt Q04207); assay: Inhibition of TNF-induced RelA phosphorylation in mouse MEF up to 120 mins by Western blot analysis
[2] = biological target: T1, Inhibitor of nuclear factor kappa-B kinase subunit alpha (Homo sapiens) (UniProt O15111); assay: Inhibition of LPS-induced IkappaBalpha phosphorylation in human THP1 cells measured up to 120 mins by Western blot analysis; assay type: cell-based; details: THP-1
T1 sequence (whole entry): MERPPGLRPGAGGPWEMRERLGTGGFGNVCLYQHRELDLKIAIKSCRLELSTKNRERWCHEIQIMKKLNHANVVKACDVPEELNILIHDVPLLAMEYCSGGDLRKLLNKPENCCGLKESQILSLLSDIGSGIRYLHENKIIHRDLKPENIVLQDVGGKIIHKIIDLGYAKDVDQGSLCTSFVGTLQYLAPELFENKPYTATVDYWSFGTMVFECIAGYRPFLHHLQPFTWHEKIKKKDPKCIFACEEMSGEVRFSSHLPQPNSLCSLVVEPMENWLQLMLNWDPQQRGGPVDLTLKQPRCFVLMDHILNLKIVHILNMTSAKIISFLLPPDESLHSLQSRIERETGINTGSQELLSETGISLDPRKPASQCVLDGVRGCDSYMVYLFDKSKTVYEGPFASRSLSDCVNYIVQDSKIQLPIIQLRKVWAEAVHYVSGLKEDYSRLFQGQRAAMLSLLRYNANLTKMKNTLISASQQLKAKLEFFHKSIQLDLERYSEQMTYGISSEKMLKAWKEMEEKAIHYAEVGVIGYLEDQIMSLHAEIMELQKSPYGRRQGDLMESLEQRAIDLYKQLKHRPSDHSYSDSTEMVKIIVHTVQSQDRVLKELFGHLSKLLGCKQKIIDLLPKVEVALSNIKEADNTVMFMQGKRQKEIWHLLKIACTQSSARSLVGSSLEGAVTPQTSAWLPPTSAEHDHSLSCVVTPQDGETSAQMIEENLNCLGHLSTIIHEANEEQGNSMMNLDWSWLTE

[3] = biological target: T2, MAP kinase p38 (Mus musculus) (UniProt P47811+O08911+Q9WUI1+Q9Z1B7); assay: Inhibition of LPS-induced p38 phosphorylation in C57BL/6 mouse alveolar macrophages measured up to 120 mins by Western blot analysis
BMDM [4] = assay: Inhibition of LPS-induced MCP-1 mRNA expression in mouse BMDM up to 3 hrs by Northern blot analysis; assay type: functional, cell-based
[5] = biological target: T1, Inhibitor of nuclear factor kappa-B kinase subunit alpha (Homo sapiens); assay: Inhibition of IkappaBalpha phosphorylation in human bronchial epithelial cells assessed after 2 hrs by Western blot analysis; assay type: cell-based; details: Epithelial cell
Procedure, shortened: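 WI38 lung fibroblasts and bronchial epithelial cells were stimulated for 2 hours. The same Western blot was probed for PARP cleavage, total IκBα and phosphorylated IκBα.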

MEF [6] = assay: Inhibition of LPS-induced MCP-1 mRNA expression in MEF after 90 mins by Northern blot analysis; assay type: functional, cell-based; details: Mus musculus
[7] = biological target: MAP kinase p38 (Homo sapiens) (UniProt O15264+Q15759+Q16539+P53778); assay: Inhibition of LPS-induced p38 phosphorylation in human THP1 cells measured up to 120 mins by Western blot analysis; assay type: cell-based; details: THP-1
MEF [8] = assay: Inhibition of LPS-induced RANTES mRNA expression in MEF after 90 mins by Northern blot analysis; assay type: functional, cell-based; details: Mus musculus
MEF [9] = assay: Inhibition of TNF-induced IkappaBbeta expression in mouse MEF up to 120 mins by Western blot analysis; assay type: functional, cell-based
Mus musculus [10] = organism: Mus musculus; assay: Induction of IKK activity in mouse BMDM assessed as GST-IkappaBalpha phosphorylation by immunoprecipitation kinase assay
Mus musculus [11] = organism: Mus musculus; assay: Effect on IKK activity in LPS-induced mouse BMDM assessed as induction of phosphorylation of p38 treated 2 hrs after LPS challenge measured up to 120 mins by immunoblot analysis
Macrophage [12] = assay: Inhibition of LPS-induced IP-10 mRNA expression in mouse alveolar macrophages after 90 mins by Northern blot analysis; assay type: functional, cell-based
Macrophage [13] = assay: Inhibition of LPS-induced RANTES mRNA expression in mouse alveolar macrophages after 90 mins by Northern blot analysis; assay type: functional, cell-based
BMDM [14] = assay: Inhibition of heat-killed Staphylococcus aureus-induced RANTES mRNA expression in mouse BMDM by Northern blot analysis; assay type: functional, cell-based
Macrophage [15] = assay: Inhibition of LPS-induced IkappaBalpha mRNA expression in mouse C57BL/6 mouse alveolar macrophages up to 50 uM by Northern blot analysis; assay type: functional, cell-based
Mus musculus [16] = organism: Mus musculus; assay: Suppression of LPS-induced TNF expression in C57BL/6 transgenic mouse bearing TNF-reporter after 2 hrs by luciferase reporter gene assay; assay type: functional, organism-based
Procedure, shortened: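 Animals received an injection of vehicle, LPS, C12, or LPS plus C12. Whole-animal bioluminescence was recorded 2 hours after injection as the read-out of reporter activity.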

[17] = biological target: T2, MAP kinase p38 (Mus musculus); assay: Inhibition of TNF-induced p38 phosphorylation in mouse MEF up to 120 mins by Western blot analysis
Macrophage [18] = assay: Inhibition of LPS-induced TNF mRNA expression in mouse C57BL/6 mouse alveolar macrophages up to 50 uM by Northern blot analysis; assay type: functional, cell-based
BMDM [19] = assay: Inhibition of LPS-induced IkBbeta protein level in mouse BMDM treated 2 hrs after LPS challenge measured up to 120 mins by Western blot analysis; assay type: functional, cell-based
THP-1 = assay: Inhibition of LPS-induced IkappaBalpha expression in human THP1 cells measured up to 120 mins by Western blot analysis; assay type: functional, cell-based
BMDM [20] = assay: Induction of c-jun mRNA expression in mouse BMDM at 50 uM after 2 hrs by Northern blot analysis; assay type: functional
Macrophage [21] = assay: Inhibition of LPS-induced c-jun mRNA expression in mouse alveolar macrophages after 90 mins by Northern blot analysis; assay type: functional, cell-based
Macrophage [22] = assay: Inhibition of LPS-induced TNF mRNA expression in mouse alveolar macrophages after 90 mins by Northern blot analysis; assay type: functional, cell-based
[23] = biological target: Transcription factor p65 (Mus musculus) (UniProt Q04207); assay: Inhibition of LPS-induced RelA phosphorylation in [32P]orthophosphate metabolically labelled mouse BMDM assessed as phosphorylated IkappaBbeta/RelA binding measured up to 120 mins in absence of IkappaBalpha by SDS-PAGE and autoradiography
BMDM [24] = assay: Inhibition of heat-killed Staphylococcus aureus-induced B7h mRNA expression in mouse BMDM by Northern blot analysis; assay type: functional
MEF [25] = assay: Inhibition of TNF-induced IkappaBalpha expression in mouse MEF up to 120 mins by Western blot analysis; assay type: functional, cell-based
[26] = biological target: T2, MAP kinase p38 (Mus musculus); assay: Inhibition of LPS-induced p38 phosphorylation in mouse BMDM measured up to 120 mins by Western blot analysis
[27] = biological target: T1, Inhibitor of nuclear factor kappa-B kinase subunit alpha (Homo sapiens); assay: Inhibition of TNF-induced IkappaBalpha phosphorylation in human bronchial epithelial cells up to 120 mins by Western blot analysis; assay type: cell-based; details: Epithelial cell
MEF [28] = assay: Effect on TNF-induced c-jun mRNA expression in MEF by Northern blot analysis; assay type: functional, cell-based; details: Mus musculus
Epithelial cell = assay: Inhibition of TNF-induced IkappaBbeta expression in human bronchial epithelial cells up to 120 mins by Western blot analysis; assay type: functional, cell-based
BMDM [29] = assay: Inhibition of LPS-induced IkappaBalpha expression in mouse BMDM measured up to 120 mins by Western blot analysis; assay type: functional, cell-based

Transcription factor p65 (Mus musculus), sequence (Q04207 whole entry): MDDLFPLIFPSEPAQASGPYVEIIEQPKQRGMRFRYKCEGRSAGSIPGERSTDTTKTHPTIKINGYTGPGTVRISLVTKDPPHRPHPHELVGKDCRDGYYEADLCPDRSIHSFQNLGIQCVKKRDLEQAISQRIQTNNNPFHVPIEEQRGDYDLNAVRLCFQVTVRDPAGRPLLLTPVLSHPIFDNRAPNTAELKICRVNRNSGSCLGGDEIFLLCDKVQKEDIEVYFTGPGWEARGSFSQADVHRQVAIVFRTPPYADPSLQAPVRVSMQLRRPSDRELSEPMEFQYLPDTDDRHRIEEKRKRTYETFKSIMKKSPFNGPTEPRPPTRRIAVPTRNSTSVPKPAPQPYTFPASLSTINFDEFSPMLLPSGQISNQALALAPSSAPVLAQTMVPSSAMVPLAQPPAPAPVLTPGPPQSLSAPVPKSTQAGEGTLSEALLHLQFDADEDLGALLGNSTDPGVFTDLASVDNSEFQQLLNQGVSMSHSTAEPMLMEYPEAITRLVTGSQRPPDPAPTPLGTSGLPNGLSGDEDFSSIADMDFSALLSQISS

## CCCCCCCCCC(=O)CC(=O)N[C@H]1CCOC1=O
[1]
  Activity: Active
[2]
  Activity: Active
[3]
  Activity: Active
BMDM [4]
  Activity: Dose-dependent effect
[5]
  Activity: Active
MEF [6]
  Activity: Dose-dependent effect
[7]
  Activity: Active
MEF [8]
  Activity: Dose-dependent effect
MEF [9]
  Activity: Active
Mus musculus [10]
  Activity: inactive
Mus musculus [11]
  Activity: Active
Macrophage [12]
  Activity: Dose-dependent effect
Macrophage [13]
  Activity: Dose-dependent effect
BMDM [14]
  Activity: Active
Macrophage [15]
  Activity: Active
Mus musculus [16]
  Activity: Active
[17]
  Activity: Active
Macrophage [18]
  Activity: Active
BMDM [19]
  Activity: inactive
THP-1
  Activity: Active
BMDM [20]
  Activity: Active
Macrophage [21]
  Activity: Dose-dependent effect
Macrophage [22]
  Activity: Dose-dependent effect
[23]
  Activity: Active
BMDM [24]
  Activity: Active
MEF [25]
  Activity: Active
[26]
  Activity: inactive
[27]
  Activity: Active
MEF [28]
  Activity: Active
Epithelial cell
  Activity: Active
BMDM [29]
  Activity: Active

Source: ChEMBL document CHEMBL1152866, “Modulation of gene expression via disruption of NF-kappaB signaling by a bacterial small molecule” (Science, 2008)
